Assays:
[1] = tested on: HT-1376; test: Cytotoxicity against human bladder carcinoma, HT1376 cells; format: functional, cell-based
Summary of the method: (§1)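 Dose-response proliferation assay over 0.16 to 20 µM (final) in tissue-culture plates. Cells were incubated 72 h at 37 °C in 5% CO2, and inhibition was read as Alamar Blue conversion by fluorescence at excitation/emission 544/590 nm.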

[2] = tested on: TF-1; test: Cytotoxicity against human erythroleukemia TF1 cells; format: functional, cell-based; summary of the method: as §1
[3] = species on record: Rattus norvegicus; test: Inhibition of blood vessel growth in rat aorta at 10 ug/mL; format: functional
Summary of the method: (§2)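 In vitro angiogenesis assay using rat aorta blood vessel fragments, with compounds dissolved in DMSO. The read-out is percent inhibition of blood vessel growth at each fixed test concentration.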

[4] = species on record: Rattus norvegicus; test: Inhibition of blood vessel growth in rat aorta at 1 ug/mL; format: functional; summary of the method: as §2
[5] = tested on: A-431; test: Cytotoxicity against human epidermoid carcinoma, A431 cells; format: functional, cell-based; summary of the method: as §1
[6] = tested on: HCT-15; test: Cytotoxicity against human colon carcinoma, HCT15 cells; format: functional, cell-based; summary of the method: as §1
[7] = species on record: Rattus norvegicus; test: Inhibition of blood vessel growth in rat aorta at 0.1 ug/mL; format: functional; summary of the method: as §2
[8] = tested on: A-375; test: Cytotoxicity against human melanoma, A375 cells; format: functional, cell-based; summary of the method: as §1
[9] = tested on: BT-20; test: Cytotoxicity against human breast carcinoma, BT20 cells; format: functional, cell-based; summary of the method: as §1
[10] = species on record: Rattus norvegicus; test: Inhibition of blood vessel growth in rat aorta at 100 ug/mL; format: functional; summary of the method: as §2
[11] = tested on: MAT-Ly-Lu; test: Cytotoxicity against rat prostate carcinoma, MatLyLu cells; format: functional, cell-based; summary of the method: as §1
[12] = tested on: CTLL; test: Cytotoxicity against murine cytotoxic T cells, CTLL2; format: functional, cell-based; details: Mus musculus; summary of the method: as §1
[13] = tested on: KHOS/NP; test: Cytotoxicity against human osteosarcoma, KHOS-NP cells; format: functional, cell-based; summary of the method: as §1
[14] = tested on: A549; test: Cytotoxicity against human lung carcinoma, A549 cells; format: functional, cell-based; summary of the method: as §1
[15] = tested on: Ramos; test: Cytotoxicity against human Burkitt lymphoma, RAMOS cells; format: functional, cell-based; summary of the method: as §1
[16] = tested on: PA-1; test: Cytotoxicity against human ovarian teratocarcinoma, PA1 cells; format: functional, cell-based; summary of the method: as §1
[17] = tested on: Daudi; test: Cytotoxicity against human Burkitt lymphoma, DAUDI cells; format: functional, cell-based; summary of the method: as §1
[18] = tested on: MES-SA; test: Cytotoxicity against human uterine sarcoma, MES-SA cells; format: functional, cell-based; summary of the method: as §1
[19] = tested on: BUD-8; test: Cytotoxicity against human fibroblast, BUD8 cells; format: functional, cell-based; summary of the method: as §1
[20] = tested on: MES-SA/Dx5; test: Cytotoxicity against human uterine sarcoma, MES-SA-Dx5 cells derived from MES-SA; format: functional, cell-based; summary of the method: as §1
[21] = tested on: HepG2; test: Cytotoxicity against human hepatoma, HEPG2 cells; format: functional, cell-based; summary of the method: as §1
[22] = tested on: HEK293; test: Cytotoxicity against HEK293 cells; format: functional, cell-based; details: Homo sapiens; summary of the method: as §1
[23] = tested on: MCF7; test: Cytotoxicity against human breast carcinoma, MCF7 cells; format: functional, cell-based; summary of the method: as §1

| SMILES | IC50 [1] [µM] | IC50 [2] [µM] | inhibition at 10 µg/mL [3] [%] | inhibition at 1 µg/mL [4] [%] | IC50 [5] [µM] | IC50 [6] [µM] | inhibition at 0.1 µg/mL [7] [%] | IC50 [8] [µM] | IC50 [9] [µM] | inhibition at 100 µg/mL [10] [%] | IC50 [11] [µM] | IC50 [12] [µM] | IC50 [13] [µM] | IC50 [14] [µM] | IC50 [15] [µM] | IC50 [16] [µM] | IC50 [17] [µM] | IC50 [18] [µM] | IC50 [19] [µM] | IC50 [20] [µM] | further results |
| --- | --- | --- | --- | --- | --- | --- | --- | --- | --- | --- | --- | --- | --- | --- | --- | --- | --- | --- | --- | --- | --- |
| COc1cc2cc(CN3CCCC[C@H]3C)c3ccc(O)cc3c2cc1OC | 6.04 | 8.4 | 85 | 47 | 20 | 7.97 | 18 | 9.38 | 11.6 | 100 | > 20 | 8.1 | 13.4 | 15.2 | – | – | – | – | – | – | – |
| COc1ccc(/C(=C\c2ccc(OC)c(OC)c2)CN2CCCC[C@@H]2C)cc1 | > 20 | > 20 | 43 | 68 | > 20 | > 20 | 22 | > 20 | > 20 | 100 | > 20 | > 20 | > 20 | > 20 | > 20 | > 20 | > 20 | > 20 | > 20 | > 20 | IC50 [21]: > 20 µM; IC50 [22]: > 20 µM |
| COc1ccc(/C=C(/CN2CCCC[C@H]2C)c2ccc(O)cc2)cc1OC | > 20 | > 20 | 65 | 43 | > 20 | > 20 | – | > 20 | > 20 | 100 | > 20 | > 20 | > 20 | > 20 | > 20 | > 20 | > 20 | > 20 | > 20 | > 20 | IC50 [21]: > 20 µM; IC50 [22]: > 20 µM |
| COc1ccc2ccc3cc(OC)c(OC)cc3c2c1 | > 20 | > 20 | 42 | – | > 20 | > 20 | – | > 20 | > 20 | 83 | > 20 | 17.5 | > 20 | > 20 | > 20 | > 20 | > 20 | > 20 | > 20 | > 20 | IC50 [23]: > 20 µM |
| COc1cc2cc(CN3CCCC[C@@H]3C)c3ccc(O)cc3c2cc1OC | 8.31 | 9.8 | 74 | 58 | 13.8 | 8.41 | 35 | 11.2 | 13.7 | 100 | > 20 | 9.09 | 15.4 | 16.6 | 18.2 | 8 | 13.5 | 14.1 | 18.2 | 11.8 | IC50 [21]: 8.33 µM; IC50 [22]: 14.8 µM |
| COc1ccc2c(CN(C)C)cc3cc(OC)c(OC)cc3c2c1 | 7.88 | 6.75 | 100 | 22 | 5.37 | 8.27 | 7 | 7.1 | 7.38 | – | 17.3 | 3.39 | 17.1 | 17 | 16.6 | 4.16 | 15.7 | 9.1 | > 20 | 16.8 | IC50 [23]: 18.6 µM |
| COc1ccc2c(CN3CCCC[C@@H]3C)cc3cc(OC)c(OC)cc3c2c1 | 9.68 | 7.2 | 100 | 42 | 8.12 | 7.82 | 17 | 8.96 | 10.2 | 100 | 15 | 7.61 | 12.3 | 11.2 | > 20 | 7.38 | 9.08 | 10.1 | > 20 | 11.7 | IC50 [21]: 8.12 µM; IC50 [22]: 15.5 µM |
| COc1ccc2c(CN3CCCC[C@H]3C)cc3cc(OC)c(OC)cc3c2c1 | 9.51 | 7.65 | 100 | 48 | 8.09 | 8.33 | 29 | 10.1 | 10.9 | – | 15 | 8.1 | 14 | 12 | 15.5 | 7.27 | 12 | 9.04 | > 20 | 8.46 | IC50 [21]: 7.27 µM; IC50 [22]: 17.1 µM |
| COc1ccc(/C(=C\c2ccc(OC)c(OC)c2)CN2CCCC[C@H]2C)cc1 | > 20 | > 20 | 62 | 59 | > 20 | > 20 | 36 | > 20 | > 20 | 100 | > 20 | > 20 | > 20 | > 20 | > 20 | > 20 | > 20 | > 20 | > 20 | > 20 | IC50 [21]: > 20 µM; IC50 [22]: > 20 µM |
| COc1ccc2c3c(c4cc(OC)c(OC)cc4c2c1)C[C@H]1CCCCN1C3 [CRYPTOPLEURINE] | 0.004 | – | – | – | 0.003 | 0.003 | – | 0.003 | 0.003 | – | 0.003 | – | 0.01 | 0.003 | 0.003 | 0.002 | 0.002 | 0.003 | 0.006 | 0.003 | IC50 [23]: 0.003 µM |
| COc1ccc(/C=C(/CN2CCCC[C@@H]2C)c2ccc(O)cc2)cc1OC | > 20 | > 20 | 42 | 53 | > 20 | > 20 | 31 | > 20 | > 20 | 100 | > 20 | > 20 | > 20 | > 20 | > 20 | > 20 | > 20 | > 20 | > 20 | > 20 | IC50 [21]: > 20 µM; IC50 [22]: > 20 µM |
